Measured values taken from ChEMBL document CHEMBL1275561, “In vitro activities of doripenem, a new broad-spectrum carbapenem, against recently collected clinical anaerobic isolates, with emphasis on the Bacteroides fragilis group” (2008).
In brackets after ≈: the same amount, converted by molar mass.

Legend:
Assay type in all cases: functional
[1] = system: Parabacteroides distasonis; assay: Antimicrobial activity against Bacteroides distasonis by agar dilution method
How it was run: (§1)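 CLSI agar dilution on enriched brucella agar (5% lysed defibrinated sheep blood, 1 μg/ml vitamin K1), with drug plates made on the test day. Log-phase cells were adjusted to 0.5 McFarland, and about 10^5 CFU/spot was delivered by Steers replicator. Plates were incubated anaerobically at 37°C for 48 h. MIC was the lowest concentration giving a marked growth change versus the control plate. Controls were B. fragilis ATCC 25285 and B. thetaiotaomicron ATCC 29741.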

Bacteroides caccae [2] = assay: Antimicrobial activity against Bacteroides caccae assessed as resistant isolates by agar dilution method
How it was run: (§2)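 CLSI agar dilution on enriched brucella agar (5% lysed defibrinated sheep blood, 1 μg/ml vitamin K1), plates made on test day. Log-phase inocula adjusted to 0.5 McFarland; about 10^5 CFU/spot by Steers replicator. Incubated anaerobically at 37°C for 48 h. MIC was the lowest concentration giving a marked change in growth versus the drug-free control plate. Resistance rates used CLSI anaerobe breakpoints. Controls were B. fragilis ATCC 25285 and B. thetaiotaomicron ATCC 29741.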

Bacteroides caccae [3] = assay: Antimicrobial activity against Bacteroides caccae by agar dilution method; how it was run: as §1
[4] = system: Parabacteroides distasonis; assay: Antimicrobial activity against Bacteroides distasonis assessed as resistant isolates by agar dilution method; how it was run: as §2
Bacteroides fragilis [5] = assay: Antimicrobial activity against Bacteroides fragilis by agar dilution method; how it was run: as §1
Bacteroides fragilis [6] = assay: Antimicrobial activity against Bacteroides fragilis assessed as resistant isolates by agar dilution method; how it was run: as §2
Bacteroides ovatus [7] = assay: Antimicrobial activity against Bacteroides ovatus by agar dilution method; how it was run: as §1
Bacteroides ovatus [8] = assay: Antimicrobial activity against Bacteroides ovatus assessed as resistant isolates by agar dilution method; how it was run: as §2
[9] = system: Bacteroides thetaiotaomicron; assay: Antimicrobial activity against Bacteroides thetaiotaomicron by agar dilution method; how it was run: as §1
[10] = system: Bacteroides thetaiotaomicron; assay: Antimicrobial activity against Bacteroides thetaiotaomicron assessed as resistant isolates by agar dilution method; how it was run: as §2
Bacteroides uniformis [11] = assay: Antimicrobial activity against Bacteroides uniformis by agar dilution method; how it was run: as §1
Bacteroides uniformis [12] = assay: Antimicrobial activity against Bacteroides uniformis assessed as resistant isolates by agar dilution method; how it was run: as §2
Phocaeicola vulgatus [13] = assay: Antimicrobial activity against Bacteroides vulgatus by agar dilution method; how it was run: as §1
Phocaeicola vulgatus [14] = assay: Antimicrobial activity against Bacteroides vulgatus assessed as resistant isolates by agar dilution method; how it was run: as §2
Bacteroides eggerthii [15] = assay: Antimicrobial activity against Bacteroides eggerthii by agar dilution method; how it was run: as §1
Bacteroides eggerthii [16] = assay: Antimicrobial activity against Bacteroides eggerthii assessed as resistant isolates by agar dilution method; how it was run: as §2
Parabacteroides merdae [17] = assay: Antimicrobial activity against Bacteroides merdae by agar dilution method; how it was run: as §1
Parabacteroides merdae [18] = assay: Antimicrobial activity against Bacteroides merdae assessed as resistant isolates by agar dilution method; how it was run: as §2
Bacteroides nordii [19] = assay: Antimicrobial activity against Bacteroides nordii by agar dilution method; how it was run: as §1
Bacteroides nordii [20] = assay: Antimicrobial activity against Bacteroides nordii assessed as resistant isolates by agar dilution method; how it was run: as §2
Clostridioides difficile = assay: Antimicrobial activity against Clostridium difficile by agar dilution method
Clostridium perfringens = assay: Antimicrobial activity against Clostridium perfringens by agar dilution method
[Clostridium] innocuum [21] = Antimicrobial activity against Clostridium innocuum by agar dilution method
[Clostridium] innocuum [22] = Antimicrobial activity against Clostridium innocuum assessed as resistant isolates by agar dilution method; conditions: pooled result: one value given for 4 cell lines, strains, targets or settings
[23] = system: Clostridium paraputrificum; assay: Antimicrobial activity against Clostridium paraputrificum by agar dilution method
Clostridium subterminale = assay: Antimicrobial activity against Clostridium subterminale by agar dilution method
Clostridium tertium = assay: Antimicrobial activity against Clostridium tertium by agar dilution method
Finegoldia magna [24] = assay: Antimicrobial activity against Finegoldia magna by agar dilution method
How it was run: (§3)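 Gram-positive anaerobes were tested by CLSI agar dilution on brucella agar enriched with 5% lysed defibrinated sheep blood and 1 μg/ml vitamin K1. Inoculum was log-phase growth at 0.5 McFarland, about 10^5 CFU/spot by replicator. Incubation was anaerobic, 37°C, 48 h. MIC was the lowest concentration with a marked growth change versus the drug-free plate. Eubacterium lentum ATCC 43055 was the control, and tests were repeated if it fell outside the CLSI range.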

Finegoldia magna [25] = assay: Antimicrobial activity against Finegoldia magna assessed as resistant isolates by agar dilution method
How it was run: (§4)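 Agar dilution following CLSI on brucella agar with 5% lysed defibrinated sheep blood and 1 μg/ml vitamin K1, plates made on test day. Log-phase cells at 0.5 McFarland, about 10^5 CFU/spot by Steers replicator, 48 h anaerobic at 37°C. MIC read as the lowest concentration causing a marked growth change versus control. Resistance counted by CLSI anaerobe breakpoints. Eubacterium lentum ATCC 43055 served as control.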

[26] = system: Peptoniphilus asaccharolyticus; assay: Antimicrobial activity against Peptoniphilus asaccharolyticus by agar dilution method; how it was run: as §3
[27] = system: Peptoniphilus asaccharolyticus; assay: Antimicrobial activity against Peptoniphilus asaccharolyticus assessed as resistant isolates by agar dilution method; conditions: pooled result: one value given for 4 cell lines, strains, targets or settings; how it was run: as §4
Parvimonas micra = assay: Antimicrobial activity against Micromonas micros by agar dilution method; how it was run: as §3
Anaerococcus prevotii = assay: Antimicrobial activity against Anaerococcus prevotii by agar dilution method; how it was run: as §3
Peptostreptococcus sp. = assay: Antimicrobial activity against Peptostreptococcus sp. by agar dilution method
How it was run: (§5)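 Log-phase isolates were adjusted to 0.5 McFarland, and about 10^5 CFU/spot was delivered by Steers replicator. Plates were incubated anaerobically at 37°C for 48 h. MIC was the lowest concentration giving a marked growth change versus the control plate. Eubacterium lentum ATCC 43055 was the QC strain, with repeats when out of range.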

Cutibacterium acnes [28] = assay: Antimicrobial activity against Propionibacterium acnes by agar dilution method; how it was run: as §5
Cutibacterium acnes [29] = assay: Antimicrobial activity against Propionibacterium acnes assessed as resistant isolates by agar dilution method; how it was run: as §4
Propionibacterium [30] = assay: Antimicrobial activity against Propionibacterium sp. by agar dilution method; how it was run: as §5
Propionibacterium [31] = assay: Antimicrobial activity against Propionibacterium sp. assessed as resistant isolates by agar dilution method; how it was run: as §4

## C[C@@H](O)[C@H]1C(=O)N2C(C(=O)O)=C(SCCNC=N)C[C@H]12 [IMIPENEM ANHYDROUS]
[1]
  MIC50: 0.25 µg/mL (≈ 0.835 µM)
  MIC90: 2 µg/mL (≈ 6.68 µM)
Bacteroides caccae [2]
  Activity: 0%
Bacteroides caccae [3]
  MIC50: 0.5 µg/mL (≈ 1.67 µM)
  MIC90: 2 µg/mL (≈ 6.68 µM)
[4]
  Activity: 0%
Bacteroides fragilis [5]
  MIC50: 0.5 µg/mL (≈ 1.67 µM)
  MIC90: 1 µg/mL (≈ 3.34 µM)
Bacteroides fragilis [6]
  Activity: 1%
Bacteroides ovatus [7]
  MIC50: 0.5 µg/mL (≈ 1.67 µM)
  MIC90: 2 µg/mL (≈ 6.68 µM)
Bacteroides ovatus [8]
  Activity: 0%
[9]
  MIC50: 1 µg/mL (≈ 3.34 µM)
  MIC90: 2 µg/mL (≈ 6.68 µM)
[10]
  Activity: 0%
Bacteroides uniformis [11]
  MIC50: 1 µg/mL (≈ 3.34 µM)
  MIC90: 1 µg/mL (≈ 3.34 µM)
Bacteroides uniformis [12]
  Activity: 0%
Phocaeicola vulgatus [13]
  MIC50: 1 µg/mL (≈ 3.34 µM)
  MIC90: 2 µg/mL (≈ 6.68 µM)
Phocaeicola vulgatus [14]
  Activity: 0%
Bacteroides eggerthii [15]
  MIC50: 0.5 µg/mL (≈ 1.67 µM)
  MIC90: 1 µg/mL (≈ 3.34 µM)
Bacteroides eggerthii [16]
  Activity: 0%
Parabacteroides merdae [17]
  MIC50: 0.5 µg/mL (≈ 1.67 µM)
  MIC90: 1 µg/mL (≈ 3.34 µM)
Parabacteroides merdae [18]
  Activity: 0%
Bacteroides nordii [19]
  MIC50: 0.5 µg/mL (≈ 1.67 µM)
  MIC90: 1 µg/mL (≈ 3.34 µM)
Bacteroides nordii [20]
  Activity: 0%
Clostridioides difficile
  MIC: 2 µg/mL (≈ 6.68 µM)
Clostridium perfringens
  MIC50: 0.5 µg/mL (≈ 1.67 µM)
  MIC90: 0.5 µg/mL (≈ 1.67 µM)
[Clostridium] innocuum [21]
  MIC50: 2 µg/mL (≈ 6.68 µM)
  MIC90: 2 µg/mL (≈ 6.68 µM)
[Clostridium] innocuum [22]
  Activity: 16.7%
[23]
  MIC50: 2 µg/mL (≈ 6.68 µM)
  MIC90: 2 µg/mL (≈ 6.68 µM)
Clostridium subterminale
  MIC50: 2 µg/mL (≈ 6.68 µM)
  MIC90: 2 µg/mL (≈ 6.68 µM)
Clostridium tertium
  MIC50: 2 µg/mL (≈ 6.68 µM)
  MIC90: 2 µg/mL (≈ 6.68 µM)
Finegoldia magna [24]
  MIC50: 0.25 µg/mL (≈ 0.835 µM)
  MIC90: 0.25 µg/mL (≈ 0.835 µM)
Finegoldia magna [25]
  Activity: 0%
[26]
  MIC50: 0.125 µg/mL (≈ 0.418 µM)
  MIC90: 0.5 µg/mL (≈ 1.67 µM)
[27]
  Activity: 0%
Parvimonas micra
  MIC50: 0.125 µg/mL (≈ 0.418 µM)
  MIC90: 0.5 µg/mL (≈ 1.67 µM)
Anaerococcus prevotii
  MIC50: 0.125 µg/mL (≈ 0.418 µM)
  MIC90: 0.5 µg/mL (≈ 1.67 µM)
Peptostreptococcus sp.
  MIC50: 0.125 µg/mL (≈ 0.418 µM)
  MIC90: 0.5 µg/mL (≈ 1.67 µM)
Cutibacterium acnes [28]
  MIC: 0.06 µg/mL (≈ 0.2 µM)
  MIC50: 0.06 µg/mL (≈ 0.2 µM)
  MIC90: 0.06 µg/mL (≈ 0.2 µM)
Cutibacterium acnes [29]
  Activity: 0%
Propionibacterium [30]
  MIC: 0.06 µg/mL (≈ 0.2 µM)
  MIC50: 0.06 µg/mL (≈ 0.2 µM)
  MIC90: 0.25 µg/mL (≈ 0.835 µM)
Propionibacterium [31]
  Activity: 0%
